Measurements taken from ChEMBL document CHEMBL4393713, “Synthesis and biological evaluation of novel xanthine derivatives as potential apoptotic antitumor agents” (Eur J Med Chem, 2019).

Experiments:
PANC-1 [1] = assay: Antiproliferative activity against human PANC1 cells assessed as inhibition of cell proliferation measured after 48 hrs by MTT assay; assay type: functional, cell-based; details: PANC-1, 48 h
Summary of the method: (§1)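 Cells tested by MTT: pancreatic Panc-1, breast MCF-7, colon HT-29 and A-549. Doxorubicin run alongside as the reference compound.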

[2] = Cytotoxicity against human MCF10A cells assessed as cell viability at 50 uM measured after 4 days by MTT assay relative to control; assay type: cell-based, MCF-10A; details: read-out: Activity
A549 = assay: Antiproliferative activity against human A549 cells assessed as inhibition of cell proliferation measured after 48 hrs by MTT assay; assay type: functional, cell-based; details: A549, 48 h; summary of the method: as §1
MCF7 = assay: Antiproliferative activity against human MCF7 cells assessed as inhibition of cell proliferation measured after 48 hrs by MTT assay; assay type: functional, cell-based; details: MCF7, 48 h; summary of the method: as §1
HT-29 = assay: Antiproliferative activity against human HT-29 cells assessed as inhibition of cell proliferation measured after 48 hrs by MTT assay; assay type: functional, cell-based; details: HT-29, 48 h; summary of the method: as §1
[3] = target: Epidermal growth factor receptor (Homo sapiens, UniProt P00533); assay: Inhibition of human EGFR measured after 3 hrs by ELISA
Sequence of Epidermal growth factor receptor (P00533 whole entry): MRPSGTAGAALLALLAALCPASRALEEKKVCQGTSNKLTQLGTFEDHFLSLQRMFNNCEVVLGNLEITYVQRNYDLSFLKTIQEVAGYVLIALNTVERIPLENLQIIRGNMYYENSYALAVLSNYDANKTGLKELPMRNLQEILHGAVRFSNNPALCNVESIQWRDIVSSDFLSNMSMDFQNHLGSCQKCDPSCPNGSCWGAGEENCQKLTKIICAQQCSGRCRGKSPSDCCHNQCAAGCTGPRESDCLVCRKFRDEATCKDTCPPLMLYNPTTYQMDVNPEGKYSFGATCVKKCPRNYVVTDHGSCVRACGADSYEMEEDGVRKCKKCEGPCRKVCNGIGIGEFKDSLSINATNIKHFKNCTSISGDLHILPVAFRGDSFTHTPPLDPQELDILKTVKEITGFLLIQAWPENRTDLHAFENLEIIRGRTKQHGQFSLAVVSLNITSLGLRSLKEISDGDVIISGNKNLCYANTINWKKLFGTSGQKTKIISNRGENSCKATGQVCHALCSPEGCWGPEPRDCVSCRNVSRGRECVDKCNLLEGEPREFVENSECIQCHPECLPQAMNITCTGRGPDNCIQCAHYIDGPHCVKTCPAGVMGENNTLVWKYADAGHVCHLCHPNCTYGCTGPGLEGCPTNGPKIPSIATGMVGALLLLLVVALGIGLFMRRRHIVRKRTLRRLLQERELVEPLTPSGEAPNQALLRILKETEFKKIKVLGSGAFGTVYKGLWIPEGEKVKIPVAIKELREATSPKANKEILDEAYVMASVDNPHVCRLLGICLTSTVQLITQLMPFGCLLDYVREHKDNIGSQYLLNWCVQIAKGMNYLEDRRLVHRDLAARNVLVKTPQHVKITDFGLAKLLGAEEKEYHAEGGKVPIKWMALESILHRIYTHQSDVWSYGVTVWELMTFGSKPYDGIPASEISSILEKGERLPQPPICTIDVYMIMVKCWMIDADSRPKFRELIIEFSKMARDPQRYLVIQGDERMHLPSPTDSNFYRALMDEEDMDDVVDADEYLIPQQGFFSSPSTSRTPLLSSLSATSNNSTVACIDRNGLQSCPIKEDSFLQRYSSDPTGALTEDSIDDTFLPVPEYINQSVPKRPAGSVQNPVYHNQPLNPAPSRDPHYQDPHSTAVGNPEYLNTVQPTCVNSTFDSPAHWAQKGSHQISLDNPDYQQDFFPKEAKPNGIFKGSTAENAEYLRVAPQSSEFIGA

PANC-1 [4] = assay: Induction of apoptosis in human PANC1 cells assessed as increase in caspase 3 level measured after 24 to 48 hrs relative to control; assay type: functional
Summary of the method: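 Active caspase-3 protein in treated Panc-1 cells quantified as pg/mL. Reported as fold increase over untreated control cells, with doxorubicin as the reference drug.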

PANC-1 [5] = assay: Cell cycle arrest in human PANC1 cells assessed as accumulation at pre G1 phase measured after 24 hrs by annexin v propidium iodide staining based flow cytometric analysis (reference value: 1.79%); assay type: functional
PANC-1 [6] = assay: Induction of apoptosis in human PANC1 cells assessed as increase in caspase 8 level measured after 24 to 48 hrs relative to control; assay type: functional
Summary of the method: (§2)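 Caspase-8, caspase-9 and cytochrome c levels in treated Panc-1 cells expressed as fold change relative to untreated control cells.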

PANC-1 [7] = assay: Cell cycle arrest in human PANC1 cells assessed as accumulation at G2/M phase measured after 24 hrs by annexin v propidium iodide staining based flow cytometric analysis (reference value: 9.95 %); assay type: functional
PANC-1 [8] = assay: Induction of apoptosis in human PANC1 cells assessed as increase in caspase 9 level measured after 24 to 48 hrs relative to control; assay type: functional; summary of the method: as §2
PANC-1 [9] = assay: Induction of apoptosis in human PANC1 cells assessed as downregulation of Bcl-2 expression level by Sybr-green dye based RT-PCR analysis relative to control; assay type: functional
PANC-1 [10] = assay: Induction of apoptosis in human PANC1 cells assessed as increase in BAX level by Sybr-green dye based RT-PCR analysis relative to control; assay type: functional
PANC-1 [11] = assay: Induction of apoptosis in human PANC1 cells assessed as proportion of early apoptotic cells measured after 24 hrs by annexin v propidium iodide staining based flow cytometric analysis; assay type: functional
PANC-1 [12] = assay: Induction of apoptosis in human PANC1 cells assessed as proportion of necrotic cells measured after 24 hrs by annexin v propidium iodide staining based flow cytometric analysis; assay type: functional
PANC-1 [13] = assay: Induction of apoptosis in human PANC1 cells assessed as proportion of late apoptotic cells measured after 24 hrs by annexin v propidium iodide staining based flow cytometric analysis; assay type: functional
PANC-1 [14] = assay: Induction of apoptosis in human PANC1 cells assessed as increase in cytochrome C level using TMB substrate measured after 24 hrs relative to control; assay type: functional; summary of the method: as §2
PANC-1 [15] = assay: Cell cycle arrest in human PANC1 cells assessed as accumulation at G0/G1 phase measured after 24 hrs by annexin v propidium iodide staining based flow cytometric analysis (reference value: 53.64%); assay type: functional

Row | Compound | IC50 (PANC-1 [1]) [µM] | viability at 96 h, 50 µM [2] [%] | IC50 (A549) [µM] | IC50 (MCF7) [µM] | IC50 (HT-29) [µM] | also measured
1 | Cn1c(=O)[nH]c2nc(SCC(=O)c3ccc(Br)cc3)[nH]c2c1=O | 9.7 | > 90 | 11.9 | 11.2 | 11.5 | 
2 | Cn1c(=O)[nH]c2nc(SCC(=O)c3ccccc3)[nH]c2c1=O | 9.4 | > 90 | 11.9 | 11.6 | 11.1 | 
3 | C/C(=N/O)c1ccc(NC(=O)CSc2nc3[nH]c(=O)n(C)c(=O)c3[nH]2)cc1 | 7.7 | > 90 | 7.3 | 9.1 | 6.2 | 
4 | COc1ccc(C(=O)CSc2nc3[nH]c(=O)n(C)c(=O)c3[nH]2)cc1 | 5.5 | > 90 | 6.1 | 5.9 | 6.7 | 
5 | CC(=O)c1ccc(NC(=O)CSc2nc3c([nH]2)c(=O)n(C)c(=O)n3C)cc1 | 5.1 | > 90 | 6.9 | 6.1 | 6.4 | 
6 | Cn1c(=O)c2[nH]c(SC/C(=N/O)c3ccc(Cl)cc3)nc2n(C)c1=O | 1.3 | > 90 | 1.5 | 1 | 1.2 | IC50 [3]: 0.4 µM; fold change (FC) (PANC-1 [4]): 4.11
7 | CC(=O)c1ccc(NC(=O)CSc2nc3[nH]c(=O)n(C)c(=O)c3[nH]2)cc1 | 5.9 | > 90 | 7.7 | 6.1 | 6.9 | 
8 | Cn1c(=O)c2[nH]c(SC/C(=N/O)c3ccc(Br)cc3)nc2n(C)c1=O | 1.7 | > 90 | 1.8 | 1.3 | 1.7 | IC50 [3]: 0.45 µM; fold change (FC) (PANC-1 [4]): 5.91
9 | Cn1c(=O)[nH]c2nc(SC/C(=N/O)c3ccc(Br)cc3)[nH]c2c1=O | 2.1 | > 90 | 2.1 | 1.7 | 2 | IC50 [3]: 2.88 µM; fold change (FC) (PANC-1 [4]): 4.99
10 | Cn1c(=O)c2[nH]c(SCC(=O)c3ccc(Cl)cc3)nc2n(C)c1=O | 7.2 | > 90 | 8.4 | 8.4 | 9.9 | 
11 | COc1cccc2c1C(=O)c1c(O)c3c(c(O)c1C2=O)C[C@@](O)(C(=O)CO)C[C@@H]3O[C@H]1C[C@H](N)[C@H](O)[C@H](C)O1 [DOXORUBICIN] | 1.41 |  | 1.21 |  | 1.01 | Activity (PANC-1 [5]): 22.17%
12 | Cn1c(=O)[nH]c2nc(SC/C(=N/O)c3ccc(Cl)cc3)[nH]c2c1=O | 1.7 | > 90 | 1.89 | 1.4 | 1.8 | fold change (FC) (PANC-1 [6]): 3.47; Activity (PANC-1 [7]): 34.36%; IC50 [3]: 0.82 µM; fold change (FC) (PANC-1 [8]): 15.68; fold change (FC) (PANC-1 [9]): 0.239; fold change (FC) (PANC-1 [4]): 8.06; fold change (FC) (PANC-1 [10]): 12.7; Activity (PANC-1 [11]): 6.11%; Activity (PANC-1 [12]): 2.37%; Activity (PANC-1 [5]): 17.34%; Activity (PANC-1 [13]): 8.86%; fold change (FC) (PANC-1 [14]): 10.2; Activity (PANC-1 [15]): 35.08%
13 | Cn1c(=O)[nH]c2nc(SCC(=O)c3ccc(Cl)cc3)[nH]c2c1=O | 6.1 | > 90 | 8.1 | 6.3 | 7.2 | 
14 | COc1ccc(/C(CSc2nc3[nH]c(=O)n(C)c(=O)c3[nH]2)=N\O)cc1 | 1.91 | > 90 | 1.5 | 1.8 | 1.7 | fold change (FC) (PANC-1 [6]): 2.58; IC50 [3]: 0.71 µM; fold change (FC) (PANC-1 [8]): 14.49; fold change (FC) (PANC-1 [9]): 0.3378; fold change (FC) (PANC-1 [4]): 7.65; fold change (FC) (PANC-1 [10]): 8.9; fold change (FC) (PANC-1 [14]): 11.43
15 | COc1ccc(C(=O)CSc2nc3c([nH]2)c(=O)n(C)c(=O)n3C)cc1 | 6.4 | > 90 | 7.9 | 7.6 | 8.1 | 
16 | Cn1c(=O)c2[nH]c(SCC(=O)c3ccccc3)nc2n(C)c1=O | 4.9 | > 90 | 6.7 | 5.1 | 5.9 | 
17 | C/C(=N/O)c1ccc(NC(=O)CSc2nc3c([nH]2)c(=O)n(C)c(=O)n3C)cc1 | 4.6 | > 90 | 6.6 | 5.3 | 3.1 | 
18 | Cn1c(=O)[nH]c2nc(SC/C(=N/O)c3ccccc3)[nH]c2c1=O | 3.6 | > 90 | 5.6 | 4.3 | 2.1 | 
19 | Cn1c(=O)c2[nH]c(SC/C(=N/O)c3ccccc3)nc2n(C)c1=O | 5.5 | > 90 | 6.1 | 5.9 | 6.7 | 
20 | Cn1c(=O)c2[nH]c(SCC(=O)c3ccc(Br)cc3)nc2n(C)c1=O | 7.4 | > 90 | 7.9 | 7.6 | 6.5 | 
21 | COc1ccc(/C(CSc2nc3c([nH]2)c(=O)n(C)c(=O)n3C)=N\O)cc1 | 0.91 | > 90 | 1.5 | 0.8 | 1.7 | 
